From ChEMBL document CHEMBL4024751, “Hit-to-Lead Optimization and Discovery of 5-((5-([1,1'-Biphenyl]-4-yl)-6-chloro-1H-benzo[d]imidazol-2-yl)oxy)-2-methylbenzoic Acid (MK-3903): A Novel Class of Benzimidazole-Based Activators of AMP-Activated Protein Kinase” (J Med Chem, 2017)

Key:
[1] = system: Mus musculus; experiment: In vivo agonist activity at AMPK in C57BL/6 mouse assessed as inhibition of de novo lipogenesis at 30 mg/kg, ip; type: functional; details: C57BL/6, ip
[2] = Volume of distribution at steady state in BCRP knockout mouse by LC-MS/MS analysis; type: ADME; details: in vivo, read-out: Vdss
[3] = Terminal half life in BCRP knockout mouse by LC-MS/MS analysis; type: ADME; details: in vivo, read-out: beta t1/2 (converted)
[4] = system: Mus musculus; experiment: Dose normalized AUC in po dosed C57BL/6 mouse administered via gavage by LC-MS/MS analysis; type: ADME, organism-based; details: in vivo
In short: (§1)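 C57BL/6 mice were dosed 2 mg/kg IV and 10 mg/kg PO. Reported parameters: plasma clearance, Vdss, terminal t1/2, Cmax, tmax and oral bioavailability F. AUCN is the plasma AUC after PO dosing normalized to dose.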

[5] = system: Mus musculus; experiment: In vivo agonist activity at AMPK C57BL/6 mouse assessed as inhibition of de novo lipogenesis at 100 mg/kg, po administered via gavage; type: functional; details: C57BL/6, po
[6] = Plasma clearance in BCRP knockout mouse by LC-MS/MS analysis; type: ADME
[7] = biological target: T1, AMPK alpha2/beta1/gamma1 (Homo sapiens) (UniProt P54646+P54619+Q9Y478); experiment: (§2) Agonist activity at human recombinant phosphorylated AMPK complex 7 alpha2/beta1/gamma1 expressed in baculovirus infected Sf21 cells assessed as phosphorylation of 5-FAM-labeled SAMS substrate at 0.002 to 50 uM preincubated for 30 mins in presence of AMPK activator followed by substrate addition measured after 60 mins relative to AMP
T1 sequence (P54619 whole entry partner): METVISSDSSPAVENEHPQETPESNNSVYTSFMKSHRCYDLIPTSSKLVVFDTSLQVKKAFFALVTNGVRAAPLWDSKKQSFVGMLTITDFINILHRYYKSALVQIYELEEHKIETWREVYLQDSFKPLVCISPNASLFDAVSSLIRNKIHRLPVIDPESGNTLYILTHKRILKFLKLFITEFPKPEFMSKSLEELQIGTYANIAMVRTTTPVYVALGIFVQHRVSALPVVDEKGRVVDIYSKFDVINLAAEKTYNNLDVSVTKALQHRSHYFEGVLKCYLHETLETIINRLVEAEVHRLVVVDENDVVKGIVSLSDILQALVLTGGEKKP
T1 sequence (P54646 whole entry): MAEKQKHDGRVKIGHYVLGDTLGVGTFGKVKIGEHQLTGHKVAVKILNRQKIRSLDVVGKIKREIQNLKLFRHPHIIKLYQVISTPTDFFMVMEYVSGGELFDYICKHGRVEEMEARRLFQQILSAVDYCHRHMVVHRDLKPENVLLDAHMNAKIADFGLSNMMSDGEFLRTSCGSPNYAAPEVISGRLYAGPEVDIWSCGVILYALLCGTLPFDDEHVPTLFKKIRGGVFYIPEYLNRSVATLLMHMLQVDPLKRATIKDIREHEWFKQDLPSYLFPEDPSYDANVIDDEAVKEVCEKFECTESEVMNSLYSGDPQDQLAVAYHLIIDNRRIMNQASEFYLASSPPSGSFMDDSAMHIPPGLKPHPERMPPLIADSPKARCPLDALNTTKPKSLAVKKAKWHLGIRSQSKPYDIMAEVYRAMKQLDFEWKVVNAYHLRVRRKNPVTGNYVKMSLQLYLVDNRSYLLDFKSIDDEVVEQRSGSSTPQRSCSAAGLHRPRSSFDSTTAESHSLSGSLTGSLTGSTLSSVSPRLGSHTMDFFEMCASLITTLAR
T1 sequence (Q9Y478 2-270 partner limits assumed): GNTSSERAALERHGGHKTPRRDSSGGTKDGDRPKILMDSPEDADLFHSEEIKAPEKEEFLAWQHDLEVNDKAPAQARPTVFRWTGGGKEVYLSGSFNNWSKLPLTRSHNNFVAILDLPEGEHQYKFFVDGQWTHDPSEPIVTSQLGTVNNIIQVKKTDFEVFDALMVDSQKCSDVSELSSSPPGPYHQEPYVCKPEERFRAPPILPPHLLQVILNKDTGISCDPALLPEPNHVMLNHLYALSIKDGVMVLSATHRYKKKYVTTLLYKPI
In short: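 Recombinant human pAMPK complexes were titrated at 10 points over about 2 nM to 50 μM. EC50 is the average of at least two experiments. %max is the highest activation seen within that range.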

[8] = biological target: AMPK alpha2/beta1/gamma1 (Homo sapiens, UniProt P54619+P54646+Q9Y478); experiment: as §2, with “substrate” for “substrate at 0.002 to 50 uM”, “mins” for “mins relative to AMP”
Chain of AMPK alpha2/beta1/gamma1 (P54646 whole entry): as the sequence (P54646 whole entry) above
Chain of AMPK alpha2/beta1/gamma1 (P54619 whole entry): as the sequence (P54619 whole entry partner) above
Chain of AMPK alpha2/beta1/gamma1 (Q9Y478 whole entry): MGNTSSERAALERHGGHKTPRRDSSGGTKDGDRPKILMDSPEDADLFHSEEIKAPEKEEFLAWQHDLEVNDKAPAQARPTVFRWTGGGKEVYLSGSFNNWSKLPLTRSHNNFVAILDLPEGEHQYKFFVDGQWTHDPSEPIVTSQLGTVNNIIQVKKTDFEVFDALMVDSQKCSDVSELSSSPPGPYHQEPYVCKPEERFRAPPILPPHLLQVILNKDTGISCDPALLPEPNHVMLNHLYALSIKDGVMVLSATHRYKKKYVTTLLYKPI
In short: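 Recombinant phosphorylated human AMPK complex; agonist tested as a 10-point titration up to 50 μM (∼2 nM to 50 μM in some series, ∼0.8 nM to 16 μM in others). EC50 is the average of at least two experiments. Percent maximum activation is the highest activation seen over the titration range, or the level at 50 μM.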

[9] = system: Mus musculus; experiment: Dose normalized AUC in BCRP knockout mouse administered through oral gavage by LC-MS/MS analysis; type: ADME; details: in vivo
[10] = Oral bioavailability in BCRP knockout mouse by LC-MS/MS analysis; type: ADME, organism-based; details: in vivo
[11] = Plasma clearance in C57BL/6 mouse by LC-MS/MS analysis; type: ADME; in short: as §1
[12] = Apparent permeability of compound in pig LLC-PK1 cells by HPLC analysis; type: ADME, cell-based, Sus scrofa; details: llc-pk1
In short: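 LLC-PK1 monolayer on polycarbonate filter. Compound in HBSS added to the apical or basolateral side. Both sides sampled at end of incubation and quantified by HPLC. Papp is the mean of A→B and B→A values.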

[13] = Oral bioavailability in C57BL/6 mouse by LC-MS/MS analysis; type: ADME, organism-based; details: in vivo; in short: as §1
[14] = Terminal half life in C57BL/6 mouse by LC-MS/MS analysis; type: ADME; details: in vivo, read-out: beta t1/2 (converted); in short: as §1
[15] = Volume of distribution at steady state in C57BL/6 mouse by LC-MS/MS analysis; type: ADME; details: in vivo, read-out: Vdss; in short: as §1
[16] = biological target: T1, AMPK alpha2/beta1/gamma1 (Homo sapiens); experiment: as §2, with “at” for “at 0.002 to”
In short: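 Activation of pAMPK7 is reported as percent activation at 50 μM, taken from 10-point titrations and averaged over at least two experiments.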

[17] = biological target: T1, AMPK alpha2/beta1/gamma1 (Homo sapiens); experiment: as §2, with “0.0008” for “0.002”, “16” for “50”
In short: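 Recombinant human pAMPK7 was titrated at 10 points over about 0.8 nM to 16 μM. EC50 is the average of at least two experiments. Percent maximum activation is the highest activation seen within that range.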

EC50 [8] [nM]	%max [16] [%]	SMILES	further results
15		O=C(O)c1cc(Oc2nc3cc(C#Cc4ccccc4)c(Cl)cc3[nH]2)ccc1Cl	%max [17]: 250%
11		Cc1ccc(Oc2nc3cc(-c4ccc(-c5ccn[nH]5)cc4)c(Cl)cc3[nH]2)cc1C(=O)O	%max [17]: 260%
3		Cc1ccc(Oc2nc3cc(-c4ccc(-c5ccccc5O)cc4)c(Cl)cc3[nH]2)cc1C(=O)O	%max [17]: 230%
	6	O=C(O)c1ccccc1-c1nc2cc(Cl)c(Cl)cc2[nH]1	
32		O=C(O)c1cc(Oc2nc3cc(-c4ccc(-c5ccccc5)cc4)c(Cl)cc3[nH]2)ccc1Cl	%max [17]: 310%
2		Cc1ccc(Oc2nc3cc(-c4ccc5c(ccn5C)c4)c(Cl)cc3[nH]2)cc1C(=O)O	%max [17]: 340%
7		Cc1ccc(Oc2nc3cc(C#Cc4ccccc4)c(Cl)cc3[nH]2)cc1C(=O)O	%max [17]: 240%
61		O=C(O)c1cccc(Oc2nc3cc(-c4ccc(-c5ccccc5)cc4)c(Cl)cc3[nH]2)c1	%max [17]: 260%
200		O=C(O)CSc1nc2cc(C#Cc3ccccc3)c(Cl)cc2[nH]1	%max [7]: 320%
8100	130	O=C(O)c1ccccc1Sc1nc2cc(Cl)c(Cl)cc2[nH]1	

Further lines, the compound ahead of its results:

SMILES	EC50 [8] [nM]	%max [16] [%]	further results
O=C(O)CSc1nc2cc(-c3ccc(-c4ccccc4)cc3)c(Cl)cc2[nH]1	150		inhibition in vivo at 30 mg/kg [1]: 40%; Vd [2]: 2.6 L/kg; half-life [3]: 648 min; AUC/dose [4]: 0.05 µM·kg·h/mg; inhibition in vivo at 100 mg/kg [5]: 20%; clearance [6]: 2.9 mL/min/kg; %max [7]: 260%; AUC/dose [9]: 11.4 µM·kg·h/mg; bioavailability [10]: 77%; clearance [11]: 60 mL/min/kg; Papp [12]: Permeable; bioavailability [13]: 7%; half-life [14]: 168 min; Vd [15]: 6.7 L/kg
O=C(O)c1csc(Sc2nc3cc(Cl)c(Cl)cc3[nH]2)n1	2600	76	
COc1ccc2[nH]c(CCC(=O)O)nc2c1		14	
O=C(O)CCc1nc2cc(Cl)c(Br)cc2[nH]1		44	
O=C(O)CCc1nc2cc(Cl)c(Cl)cc2[nH]1	36000	78	
O=C(O)CC[S+]([O-])c1nc2cc(Cl)c(Cl)cc2[nH]1 (configuration not stated)		15	
O=C(O)c1cccc(Sc2nc3cc(-c4ccc(-c5ccccc5)cc4)c(Cl)cc3[nH]2)c1	800		%max [7]: 200%
O=C(O)Cc1cccc(Sc2nc3cc(Cl)c(Cl)cc3[nH]2)c1	2900	140	
O=C(O)CCc1nc2cc(Cl)c(-c3ccccc3)cc2[nH]1	8000	130	
O=C(O)CCc1nc2cc(Cl)c(-c3ccc(-c4ccccc4)cc3)cc2[nH]1	6000	130	
Cc1cc2nc(CCC(=O)O)[nH]c2cc1C		19	
O=C(O)c1cccc(-c2nc3cc(Cl)c(Cl)cc3[nH]2)c1		10	
O=C(O)c1cccc(Sc2nc3cc(Cl)c(Cl)cc3[nH]2)c1	7400	150	
O=C(O)c1cccc(Sc2nc3cc(-c4ccc(-c5ccccc5O)cc4)c(Cl)cc3[nH]2)c1	29		%max [7]: 100%
O=C(O)CCc1nc2ccccc2[nH]1		14	
O=C(O)CCSc1nc2cc(Cl)c(Cl)cc2[nH]1	8500	130	
O=C(O)CSc1nc2cc(Cl)c(Cl)cc2[nH]1	4000	130	
O=C(O)c1ccc(Sc2nc3cc(Cl)c(Cl)cc3[nH]2)cc1		35	
O=C(O)CCc1nc2cc(Cl)ccc2[nH]1		41	
